Data as given in ChEMBL document CHEMBL1149324, “New steroidal dimers with antifungal and antiproliferative activity” (J Med Chem, 2004).
In brackets after ≈: the same amount, converted by molar mass.

Columns and labels:
HEp-2 = test: Antiproliferative activity against HEp-2 cells; format: functional, cell-based; conditions: Homo sapiens
How it was run: (§1)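 MEM with 10% heat-inactivated FBS at 37 °C, 5% CO2. Cells seeded at 15 000/well and adhered 24 h. Treated in triplicate for 72 h with 0, 0.1, 1.0 or 10 μM compound from DMSO stock. MTT 1 mg/mL for 4 h at 37 °C, formazan dissolved in 2-propanol, OD 570 nm (630 nm reference). DMSO-only cells set as 100% growth.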

MCF7 = test: In vitro antiproliferative activity against MCF-7 cells; format: functional, cell-based; conditions: Homo sapiens; how it was run: as §1
Candida albicans = test: Minimum inhibitory concentration against Candida albicans; format: functional
How it was run: (§2)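 Disk diffusion on YPG agar. Yeast suspension from 24 h YPG broth (C. albicans five isolates and Y. lipolytica at 28 °C, B. poitrasii at 37 °C) spread-plated. Filter disks carried a DMSO control or graded compound amounts from 1 mg/mL DMSO stock. Plates incubated 28 °C, 24 h. MIC taken as lowest concentration giving an inhibition zone; triplicate.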

Benjaminiella = test: Minimum inhibitory concentration against Benjaminiella poitrassi; format: functional; how it was run: as §2
Yarrowia lipolytica = test: Minimum inhibitory concentration against Yarrowia lipolytica; format: functional; how it was run: as §2

| IC50 (MCF7) [µM] | SMILES | IC50 (HEp-2) [µM] | MIC (Candida albicans) [µM] | MIC (Benjaminiella) [µM] | MIC (Yarrowia lipolytica) [µM] |
| --- | --- | --- | --- | --- | --- |
| 2.2 | C[C@H](CCC(=O)NCCNC(=O)CC[C@H](C)[C@H]1CCC2C3CCC4C[C@H](O)CC[C@]4(C)C3C[C@@H](O)[C@@]21C)[C@H]1CCC2C3CCC4C[C@H](O)CC[C@]4(C)C3C[C@@H](O)[C@@]21C (stereo partly drawn) | 2.2 |  |  |  |
|  | C[C@@H]1C[C@@H]([C@H](O)CC2CC(=O)NC(=O)C2)C(=O)[C@@H](C)C1 [CYCLOHEXIMIDE] |  | > 0.9 | 0.071 (≈ 0.02 µg/mL) | 0.106 (≈ 0.0298 µg/mL) |
|  | C[C@H](CCC(=O)NCCNCCNC(=O)CC[C@H](C)[C@H]1CCC2C3C(C[C@@H](O)[C@@]21C)[C@@]1(C)CC[C@@H](O)CC1C[C@H]3O)[C@H]1CCC2C3C(C[C@@H](O)[C@@]21C)[C@@]1(C)CC[C@@H](O)CC1C[C@H]3O (stereo partly drawn) |  | 0.0113 (≈ 0.01 µg/mL) | 0.0113 (≈ 0.01 µg/mL) | 0.0113 (≈ 0.01 µg/mL) |
